Source: PubChem BioAssay
The entries come from a sample that favours hits as a whole.
INS-1E ATP HTS = preserves ATP levels in cytokine-treated INS-1E cells | INS-1E cytokine-induced death, ATP luminescence, 48 h; normalised: neutral wells 0, positive control 100 | protection from cytokine-induced ATP loss, % at 10 µM | 20,000 compounds, 0.1% hits | AID 488910;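 active means mean replicate protection from cytokine-induced ATP loss at least 50% and at least 75% of replicates each reaching 50%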
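Assay system: INS-1E rat insulinoma cells. Amount: 8000 cells per well. Medium: phenol-red-free RPMI with 5% fetal bovine serum. Reagent: IL-1β, TNF-α and IFN-γ cytokine mix. Doses: one compound concentration, pin transfer. Schedule: 48 h co-treatment, 10 min post-lysis read. Detection: CellTiter-Glo luminescence measuring cellular ATP.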
T cruzi intra = blocks T. cruzi growth inside host cells; intracellular Trypanosoma cruzi in host cells, plate reader; activity score (inhibition), % at 5.01 µM; 22,000 compounds, 4.9% hits; in the data active means activity score above about 55%;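 further: parasites and compound incubated about four days before reading; 0% = median of neutral control wells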
YB-1 expr inh = YB-1 expression inhibition. delta delta Cp (YB-1 minus CDIP) (no concentration beside the values). 30,000 compounds, 0.37% hits. U2OS, qRT-PCR YB-1 vs CDIP delta delta Cp, 16 h; stronger effect = higher value; zero = DMSO, each unit about twofold. AID 434959;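 active means delta delta Cp rounded down to an integer at or above 3, about 3 SD of DMSO wells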;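 further: higher means less YB-1 transcript or more CDIP transcript relative to DMSO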
* marks the source's active call; other numbers are inactive results; · = no result shown.

SMILES	INS-1E ATP HTS	T cruzi intra	YB-1 expr inh
CC(C)(C)OC(=O)CC[C@@]12N=C(c3ccc(OCCCO)cc3)O[C@@H]1c1ccccc1CN(CCS(=O)(=O)c1ccccc1)C2=O	·	·	0.041
C[C@@H]1CN([C@H](C)CO)C(=O)c2cccc(NC(=O)C3CC3)c2O[C@@H]1CN(C)Cc1ccc(C(=O)O)cc1	-3	-9	-0.28
FC(F)(F)COc1ccc(-c2nnc(SCc3ccccc3C(F)(F)F)o2)cn1	·	·	-0.51
Cc1noc(C)c1S(=O)(=O)Nc1ccc2c(c1)C(=O)N([C@H](C)CO)C[C@H](C)[C@@H](CN(C)Cc1ccc(Cl)c(Cl)c1)O2	-10	63*	-0.026
COc1ccc(NC(=O)Nc2cccc3c2O[C@H](CN(C)C(=O)Nc2ccc(OC)cc2)[C@H](C)CN([C@H](C)CO)C3=O)cc1	8	-14	-0.13
C[C@H]1CN([C@@H](C)CO)C(=O)Cc2cc(NC(=O)Cc3cn(C)c4ccccc34)ccc2O[C@H]1CN(C)Cc1ccc(Cl)c(Cl)c1	-1	60*	-0.21
C[C@@H]1CN([C@@H](C)CO)C(=O)c2cc(NC(=O)Nc3cccc4ccccc34)ccc2O[C@@H]1CN(C)Cc1ccc(C(=O)Nc2ccccc2N)cc1	-3	25	-0.46
O=C(N/N=C/c1ccc2c(c1)OCCO2)c1ccccn1	-44	6	0.043
C[C@@H]1CN([C@H](C)CO)C(=O)CCCn2cc(nn2)CO[C@H]1CN(C)Cc1cccc2c1OCCCO2	·	-26	-0.0046
C[C@H]1CN([C@@H](C)CO)C(=O)Cc2cc(NS(=O)(=O)c3ccc(F)cc3)ccc2O[C@H]1CN(C)Cc1ccc(Oc2ccccc2)cc1	-29	33	0.43
C[C@H](CO)N1C[C@H](C)[C@H](CN(C)Cc2ccc(Oc3ccccc3)cc2)Oc2c(NC(=O)c3ccc(-c4nccs4)cc3)cccc2C1=O	-70	86*	-0.22
C[C@@H]1CN([C@@H](C)CO)C(=O)c2cccc(NC(=O)c3nc4ccccc4s3)c2O[C@@H]1CN(C)Cc1ccccc1	-49	36	0.45
C[C@@H]1CN([C@@H](C)CO)C(=O)c2cc(NC(=O)NC3CCCCC3)ccc2O[C@@H]1CN(C)C(=O)Nc1ccc(C(F)(F)F)cc1	-6	-15	0.23
Cc1ccc(S(=O)(=O)N(C)C[C@H]2Oc3ccc(NC(=O)Nc4ccc(C(F)(F)F)cc4)cc3C(=O)N([C@@H](C)CO)C[C@H]2C)cc1	-36	64*	0.86
C[C@H](CO)N1C[C@H](C)[C@H](CN(C)Cc2ccc(F)cc2)Oc2ncc(-c3cccc(C(F)(F)F)c3)cc2C1=O	·	62*	-0.37
C[C@H]1CN([C@@H](C)CO)C(=O)c2cc(NC(=O)Nc3ccccc3)ccc2O[C@H]1CN(C)S(=O)(=O)c1ccc(Cl)cc1	-9	2	-0.35
Cc1ccc(S(=O)(=O)Nc2cccc3c2O[C@@H](CN(C)Cc2ccc(Oc4ccccc4)cc2)[C@H](C)CN([C@@H](C)CO)C3=O)cc1	1	51	0.057
C[C@@H]1CN([C@H](C)CO)C(=O)c2cc(NS(=O)(=O)c3cccs3)ccc2O[C@@H]1CN(C)S(=O)(=O)c1ccc(Cl)cc1	3	-11	0.059
Cc1noc(C)c1S(=O)(=O)Nc1ccc2c(c1)C(=O)N([C@H](C)CO)C[C@H](C)[C@H](CN(C)Cc1ccc(C(F)(F)F)cc1)O2	-12	63*	-0.59
C[C@@H]1CN([C@H](C)CO)C(=O)Cc2cc(NS(=O)(=O)c3ccccc3)ccc2O[C@H]1CN(C)S(=O)(=O)c1ccccc1	1	11	5.1*
C[C@@H]1CCCCO[C@@H](CN(C)Cc2ccc3c(c2)OCO3)[C@@H](C)CN([C@H](C)CO)C(=O)c2cc(NC(=O)Nc3ccccc3)ccc2O1	-32	54	-0.3
COc1ccc(S(=O)(=O)N(C)C[C@H]2Oc3ccc(NC(=O)Nc4cccc5ccccc45)cc3C(=O)N([C@@H](C)CO)C[C@H]2C)cc1	-9	62*	-0.3
C[C@@H]1CCCCO[C@H](CN(C)C(=O)Nc2ccc(C(F)(F)F)cc2)[C@@H](C)CN([C@H](C)CO)C(=O)c2cc(NC(=O)c3ccccc3)ccc2O1	-8	59*	0.39
C[C@@H]1CCCCO[C@H](CN(C)C(=O)NC2CCCCC2)[C@@H](C)CN([C@H](C)CO)C(=O)c2cc(NC(=O)Nc3ccc4c(c3)OCO4)ccc2O1	8	-9	-0.012
C[C@H]1CN([C@@H](C)CO)C(=O)Cc2cc(NC(=O)c3ccncc3)ccc2O[C@@H]1CN(C)Cc1ccc(C(=O)Nc2ccccc2N)cc1	10	32	-0.023
SMILES	INS-1E ATP HTS	T cruzi intra	YB-1 expr inh
COc1ccc(CN(C)C[C@@H]2Oc3c(NC(=O)c4nc5ccccc5s4)cccc3C(=O)N([C@@H](C)CO)C[C@H]2C)cc1	-15	47	0.13
CC(C)NC(=O)Nc1cccc2c1O[C@H](CN(C)C(=O)Nc1cccc3ccccc13)[C@@H](C)CN([C@H](C)CO)C2=O	1	-14	-0.065
C[C@@H]1CN([C@@H](C)CO)C(=O)c2cccc(NC(=O)Nc3ccc(C(F)(F)F)cc3)c2O[C@H]1CN(C)C(=O)Nc1cccc2ccccc12	-30	38	0.34
C[C@@H]1CN([C@H](C)CO)C(=O)c2cccc(NC(=O)CCCCCC(=O)Nc3ccccc3N)c2O[C@@H]1CN(C)Cc1ccc(Cl)c(Cl)c1	3	61*	0.067
C[C@@H]1CN([C@H](C)CO)C(=O)Cc2cc(NC(=O)Cc3cn(C)c4ccccc34)ccc2O[C@@H]1CN(C)Cc1ccc(Oc2ccccc2)cc1	-55	65*	0.039
C[C@@H]1CN([C@@H](C)CO)C(=O)c2cccc(NC(=O)C3CCOCC3)c2O[C@@H]1CN(C)C(=O)NC1CCCCC1	11	-11	-0.01
